Values after ≈ are worked out from the molar mass of the structure shown.
Key:
Staphylococcus aureus [1] = test: Antibacterial activity against Telithromycin resistant Staphylococcus aureus RN4220 carrying rplD and rplV genes; format: functional
How it was run: (§1)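 MICs determined in Luria-Bertani medium at 37°C. Resistant mutants of S. aureus RN4220 came from spreading 0.3 ml of an overnight brain heart infusion broth culture onto Luria-Bertani plates containing 1 μg/ml telithromycin. These plates were incubated at 37°C for 1 week.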

Staphylococcus aureus [2] = test: Antibacterial activity against Telithromycin resistant Staphylococcus aureus isolate KT10 carrying rplD and rplV mutant genes; format: functional; how it was run: as §1
Staphylococcus aureus [3] = test: Antibacterial activity against Telithromycin resistant Staphylococcus aureus isolate KT02 carrying rplB-derived insertion of L22 ribosomal protein
Staphylococcus aureus [4] = test: Antibacterial activity against Telithromycin resistant Staphylococcus aureus isolate KT09 carrying rplD and rplV mutant genes; format: functional; how it was run: as §1
Staphylococcus aureus [5] = test: Antibacterial activity against Telithromycin resistant Staphylococcus aureus isolate KT11 carrying rplD and rplV mutant genes; format: functional; how it was run: as §1
Staphylococcus aureus [6] = test: Antibacterial activity against Telithromycin resistant Staphylococcus aureus isolate KT04 carrying duplication in the carboxy-terminal region of L22 ribosomal protein; format: functional; how it was run: as §1
Staphylococcus aureus [7] = test: Antibacterial activity against Telithromycin resistant Staphylococcus aureus isolate KT06 carrying duplication in the carboxy-terminal region of L22 ribosomal protein; format: functional; how it was run: as §1
Staphylococcus aureus [8] = test: Antibacterial activity against Telithromycin resistant Staphylococcus aureus isolate KT05 carrying rplD and rplV mutant genes; format: functional; how it was run: as §1
Staphylococcus aureus [9] = test: Antibacterial activity against Telithromycin resistant Staphylococcus aureus isolate KT01 carrying rplB-derived insertion of L22 ribosomal protein

| Structure (SMILES) | MIC (Staphylococcus aureus [1]) [mg/L] | MIC (Staphylococcus aureus [2]) [mg/L] | MIC (Staphylococcus aureus [3]) [mg/L] | MIC (Staphylococcus aureus [4]) [mg/L] | MIC (Staphylococcus aureus [5]) [mg/L] | MIC (Staphylococcus aureus [6]) [mg/L] | MIC (Staphylococcus aureus [7]) [mg/L] | MIC (Staphylococcus aureus [8]) [mg/L] | MIC (Staphylococcus aureus [9]) [mg/L] |
| --- | --- | --- | --- | --- | --- | --- | --- | --- | --- |
| CC[C@H]1OC(=O)[C@H](C)[C@@H](O[C@H]2C[C@@](C)(OC)[C@@H](O)[C@H](C)O2)[C@H](C)[C@@H](O[C@@H]2O[C@H](C)C[C@H](N(C)C)[C@H]2O)[C@](C)(O)C[C@@H](C)C(=O)[C@H](C)[C@@H](O)[C@]1(C)O [ERYTHROMYCIN] | 0.12 (≈ 0.164 µM) | 4 (≈ 5.45 µM) | 32 (≈ 43.6 µM) | 8 (≈ 10.9 µM) | 16 (≈ 21.8 µM) | 32 (≈ 43.6 µM) | 16 (≈ 21.8 µM) | 32 (≈ 43.6 µM) | 32 (≈ 43.6 µM) |
| CC[C@H]1OC(=O)[C@H](C)C(=O)[C@H](C)[C@@H](O[C@@H]2O[C@H](C)C[C@H](N(C)C)[C@H]2O)[C@](C)(OC)C[C@@H](C)C(=O)[C@H](C)[C@H]2N(CCCCn3cnc(-c4cccnc4)c3)C(=O)O[C@]12C [TELITHROMYCIN] | 0.03 (≈ 0.0369 µM) | 4 (≈ 4.93 µM) | 8 (≈ 9.85 µM) | 2 (≈ 2.46 µM) | 8 (≈ 9.85 µM) | 16 (≈ 19.7 µM) | 4 (≈ 4.93 µM) | 16 (≈ 19.7 µM) | 16 (≈ 19.7 µM) |

Source: ChEMBL document CHEMBL1255279, “Selection for high-level telithromycin resistance in Staphylococcus aureus yields mutants resulting from an rplB-to-rplV gene conversion-like event” (2008)
